SENP6 block = blocks the human protease SENP6; inhibition, % at 10 µM; Q9GZR1; 330,000 tested, 1.8% active; Recombinant SENP6 catalytic domain, aminoluciferin luminescence;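 active = inhibition above about 50% at the single tested dose, limit read from the data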
SENP8 block-1 = inhibitors of human SENP8 protease | recombinant SENP8, Nedd8 substrate fluorescence | Q96LD8 | inhibition, % at 20 µM | 360,000 tested, 0.64% active; in the data active = inhibition mostly above about 40%, no sharp cut-off; inactive = mostly below about 27%
Target sequence (Q96LD8 whole entry, looked up): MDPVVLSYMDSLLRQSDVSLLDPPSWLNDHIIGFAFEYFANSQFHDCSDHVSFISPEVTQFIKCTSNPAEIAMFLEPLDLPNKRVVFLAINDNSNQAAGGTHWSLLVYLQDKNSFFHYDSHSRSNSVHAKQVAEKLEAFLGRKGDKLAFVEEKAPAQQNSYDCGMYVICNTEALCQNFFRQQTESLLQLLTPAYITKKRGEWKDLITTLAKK
SENP1 FRET inh = SENP1 (human) catalytic domain inhibition; recombinant SENP1 catalytic domain, CyPet-SUMO1-YPet FRET cleavage; inhibition, % at 10 µM; 360,000 tested, 0.21% active; AID 624204;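 active = inhibition at least 30% at 10 µM, raw YFP signal under a set limit, fluorescence ratio 0.5 to 1.5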
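Controls: no-enzyme wells low, DMSO-plus-enzyme wells high control. Test system: human recombinant His6-tagged SENP1 catalytic domain enzyme. Reagent: SFCypet-SUMO1-SFYpet FRET protein substrate, 25 nM final. Doses: one dose per compound, 10 µM, 0.5% DMSO. Detection: FRET, CFP and YFP emission. Timing: 50 min reaction at room temperature.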
SENP7 block = SENP7 protease inhibition. recombinant SENP7, Z-RLRGG-aminoluciferin luminescence, 40 min. inhibition, % at 5 µM. AID 434973. Q9BQF6. 330,000 tested, 1.5% active;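 active = inhibition above about 50% at the single test dose, limit read from the data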
Target sequence (Q9BQF6 706-1050 limits assumed): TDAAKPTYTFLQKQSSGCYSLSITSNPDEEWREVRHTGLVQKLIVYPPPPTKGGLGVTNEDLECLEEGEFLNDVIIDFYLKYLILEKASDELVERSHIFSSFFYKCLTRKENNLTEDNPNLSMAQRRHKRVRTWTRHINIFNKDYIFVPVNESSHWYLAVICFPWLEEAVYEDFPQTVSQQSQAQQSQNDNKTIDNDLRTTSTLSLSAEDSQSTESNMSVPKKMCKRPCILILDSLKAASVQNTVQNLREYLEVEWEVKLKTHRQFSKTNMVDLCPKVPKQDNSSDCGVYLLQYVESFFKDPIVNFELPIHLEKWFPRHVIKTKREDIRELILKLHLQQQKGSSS
Platelet DG rel = platelet dense granule release activity | human platelet-rich plasma, SFLLRN dense granule ATP release, luminescence | inhibition, %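 (compounds screened at 7.5 µM in platelet-rich plasma)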 | 300,000 tested, 0.22% active | AID 1663;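 active = mean replicate score, as percent of positive control, at or above 50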
SENP8 block-2 = SENP8 protease inhibition; Q96LD8; purified SENP8, Z-RLRGG-aminoluciferin cleavage, luminescence; inhibition, % at 10 µM; 330,000 tested, 1.2% active; AID 2540; in the data active = inhibition above about 50%
SENP8 confirm = human SENP8 inhibition, confirmed. shares compounds with SENP7 block. Recombinant SENP8, Z-RLRGG-aminoluciferin luminescence, 60 min. inhibition, % at 12.5 µM. 6,200 tested, 40% active. AID 488912;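 active = mean inhibition across replicates above about 50%, limit read from the data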
SENP6 confirm = confirmation of human SENP6 protease inhibitors | recombinant SENP6, Z-RLRGG-aminoluciferin luminescence | shares compounds with SENP7 block | 6,200 tested, 58% active | inhibition, % at 12.5 µM
SENP7 conf = confirmation of human SENP7 protease inhibitors; shares compounds with SENP7 block; recombinant SENP7, Z-RLRGG-aminoluciferin luminescence, 40 min; inhibition, % at 12.5 µM; 6,200 tested, 69% active
Casp3 select = inhibits human caspase-3 in SENP selectivity test; shares compounds with SENP7 block; purified caspase-3, Z-DEVD-aminoluciferin luminescence, 60 min; inhibition, % at 12.5 µM; 6,200 tested, 60% active;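 active = mean inhibition above about 50%, limit read from the data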
Luc interf = counter-screen for SENP inhibitors: luminescence interference; 6,200 tested, 39% active; AID 488919; inhibition, % at 12.5 µM; shares compounds with SENP7 block; Pre-incubated SENP8/Z-RLRGG-aminoluciferin, luciferase luminescence interference;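 active = mean inhibition above about 50% when retested at one dose, limit read from the data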
Of the large screens only hits and unclear results are named; the others gave an inactive call (follow-up assays come after a bar, where shown). In the library only some 2.6% were active in any assay of this set; here they are far more common.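 Rule for the calls, unless noted: active = mean inhibition above about 50% in the one-dose retest (limit read from the data); inactive = the rest.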

COC(=O)c1cc(=O)nc(NN=C2CCCCC2)s1	none (no result: SENP6 block, SENP7 block, Platelet DG rel, SENP8 block-2)
Nc1cccc(-c2cnc3ccccc3n2)c1	SENP6 block 68, SENP7 block 58, SENP8 block-2 51 | SENP8 confirm inactive | SENP6 confirm inactive | SENP7 conf 78 | Casp3 select 75 | Luc interf inactive
CC(C)CN1C(=O)c2ccc(C(=O)Nc3ccccc3C(=O)O)cc2C1=O	SENP6 block 87, SENP8 block-2 82 | SENP8 confirm 88 | SENP6 confirm 88 | SENP7 conf 98 | Casp3 select 88 | Luc interf 89
Clc1ccc(-c2cn3cc(Cl)ccc3n2)cc1	SENP6 block 82, SENP7 block 93, SENP8 block-2 69 | SENP8 confirm inactive | SENP6 confirm inactive | SENP7 conf inactive | Casp3 select inactive | Luc interf inactive
CCOc1ccccc1NC(=O)COC(=O)CN(C)S(=O)(=O)c1ccc(C)cc1	none
Cc1ccc(S(=O)(=O)CCSc2cccc(C(=O)Nc3ccccc3C(=O)O)c2)cc1	SENP6 block 88, SENP8 block-2 65 | SENP8 confirm inactive | SENP6 confirm 76 | SENP7 conf 92 | Casp3 select 60 | Luc interf 85
O=C(Oc1ccccc1)c1ccc(NC(=O)c2ccco2)cc1	SENP7 block 90.6, SENP8 block-2 66.4 | SENP8 confirm inactive | SENP6 confirm 65.5 | SENP7 conf 84.8 | Casp3 select 77.7 | Luc interf inactive
CC(C)OC(=O)CSc1nnc(CNc2cccc(Cl)c2)n1C	none
Cc1ccc(C(=O)Nc2cccc(C(=O)O)c2)cc1	SENP6 block 92, SENP7 block 99, SENP8 block-2 95 (no result: SENP8 block-1, SENP1 FRET inh) | SENP8 confirm 99 | SENP6 confirm 100 | SENP7 conf 103 | Casp3 select 96 | Luc interf 98
COCCNC(=S)NNC(=O)c1cc(-c2cccnc2)nc2ccccc12	none
Cc1cccc(NC(=O)CC2Nc3cccc4cccc(c34)NC2=O)c1 (stereo not given)	SENP6 block 83.3, SENP7 block 67.2, SENP8 block-2 76.0 | SENP8 confirm inactive | SENP6 confirm inactive | SENP7 conf inactive | Casp3 select inactive | Luc interf inactive
Cc1cccc(/C=N/Nc2ccc3ccccc3n2)c1	SENP6 block 92, SENP8 block-2 96 | SENP8 confirm inactive | SENP6 confirm 101 | SENP7 conf 104 | Casp3 select 98 | Luc interf 75
NC1=NC(=Nc2cccc(S(N)(=O)=O)c2)c2ccccc21	none
COc1ccc(CCn2c(N)c(C#N)c3nc4ccccc4nc32)cc1OC	SENP6 block 62, SENP8 block-2 54 | SENP8 confirm inactive | SENP6 confirm inactive | SENP7 conf inactive | Casp3 select inactive | Luc interf inactive
Cc1oc2c(c(C)cc3oc(=O)c(CC(=O)NCC(=O)NCC(=O)NCC(C)O)c(C)c32)c1C (stereo not given)	none
O=C(Cc1cccs1)Nc1ccc(F)cc1F	none
O=C(c1cc(-c2cccs2)on1)N1CCc2ccccc2C1	SENP7 block 52 | SENP8 confirm inactive | SENP6 confirm inactive | SENP7 conf inactive | Casp3 select inactive | Luc interf inactive
COc1cc(-c2nnc(-c3cccs3)o2)cc(OC)c1OC	none
O=C(Nc1ccccn1)c1ccc2c(c1)OCO2	SENP7 block 73, SENP8 block-2 52 | SENP8 confirm inactive | SENP6 confirm 66 | SENP7 conf 92 | Casp3 select 90 | Luc interf 70
CCSc1cc(N2CCCC2)nc(-c2ccc(Cl)cc2)n1	none (no result: Platelet DG rel)
COc1ccc(C(=O)NNC2=C(C(=O)C(F)(F)F)CCC2)cc1	none
COc1ccc(OC)c(NS(=O)(=O)c2ccc3c(c2)C(C)(C)C(=O)N3C)c1	none
N/C(=N\OC(=O)c1cnn(-c2ccccc2)c1C(F)(F)F)c1cc(C(F)(F)F)cc(C(F)(F)F)c1	none
Cc1ccc(C(=O)Nc2ccccc2C(=O)O)cc1S(=O)(=O)Nc1ccccc1	SENP6 block 62 | SENP8 confirm 55 | SENP6 confirm 52 | SENP7 conf 73 | Casp3 select inactive | Luc interf 63
CCCNC(=O)COC(=O)C1CCN(S(=O)(=O)c2ccc3c(c2)OCCO3)CC1	none
CCOc1ccc(OCC)c(NC(=O)CSCCc2ccccn2)c1	SENP6 block 82 | SENP8 confirm inactive | SENP6 confirm inactive | SENP7 conf inactive | Casp3 select inactive | Luc interf inactive
Nc1nc2cc(Br)ccc2o1	none (no result: SENP6 block, SENP7 block, Platelet DG rel, SENP8 block-2)
COc1ccc(NC(=O)/C=C2\SC(=O)NC2=O)cc1	none
COc1ccc(-c2cc(-c3ccccc3)nc(-c3ccc4c(c3)NC(=O)CO4)c2)cc1	none
Cc1cccnc1NC(=O)c1ccc2c(c1)OCO2	none
CCOc1ccc2oc(C(=O)Nc3nccs3)c(C)c2c1	SENP7 block 77.6 (no result: Platelet DG rel) | SENP8 confirm inactive | SENP6 confirm inactive | SENP7 conf inactive | Casp3 select inactive | Luc interf inactive
CC1=CCC(COC(=O)Nc2ccccc2)CC1 (stereo not given)	SENP6 block 81.7, SENP7 block 88.5, SENP8 block-2 79.7 | SENP8 confirm 86.5 | SENP6 confirm 90.3 | SENP7 conf 98.9 | Casp3 select 75.4 | Luc interf 81.4
O=[N+]([O-])c1cc(-c2cnc3ccccc3n2)ccc1Cl	SENP7 block 51 | SENP8 confirm inactive | SENP6 confirm inactive | SENP7 conf inactive | Casp3 select inactive | Luc interf inactive
CCOC(=O)c1c(C)[nH]c(C(=O)Nc2ccc3c(c2)OCO3)c1C	SENP7 block 83.7, SENP8 block-2 59.5 (no result: SENP8 block-1, SENP1 FRET inh) | SENP8 confirm inactive | SENP6 confirm 80.5 | SENP7 conf 96.5 | Casp3 select 79.4 | Luc interf inactive

Compound activity deposited in PubChem by several laboratories.
